ChEMBL document CHEMBL3861974, “Discovery of a Selective Aurora A Kinase Inhibitor by Virtual Screening” (J Med Chem, 2016)
Active and inactive are the calls of the source. The rule behind the calls is not given here.

Experiments:
Aurora kinase A [1] = target: T1, Aurora kinase A (Homo sapiens, UniProt O14965); test: Inhibition of His-tagged human Aurora A kinase ([…] residues) expressed in Escherichia coli BL21 (DE3) Rosetta cells using biotinylated STK2 substrate incubated for 30 mins by HTRF assay
T1 sequence (O14965 whole entry): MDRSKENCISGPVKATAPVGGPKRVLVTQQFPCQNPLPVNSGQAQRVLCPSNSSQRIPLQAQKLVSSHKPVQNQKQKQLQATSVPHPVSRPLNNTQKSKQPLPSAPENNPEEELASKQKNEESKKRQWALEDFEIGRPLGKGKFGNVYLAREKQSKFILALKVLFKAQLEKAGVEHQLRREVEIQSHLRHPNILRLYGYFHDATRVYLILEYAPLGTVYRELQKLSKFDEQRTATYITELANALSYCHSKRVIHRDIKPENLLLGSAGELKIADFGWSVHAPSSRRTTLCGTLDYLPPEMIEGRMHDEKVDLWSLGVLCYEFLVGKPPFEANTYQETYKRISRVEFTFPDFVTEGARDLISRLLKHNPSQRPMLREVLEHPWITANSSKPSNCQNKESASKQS

[2] = target: Aurora kinase B/Inner centromere protein (Homo sapiens, UniProt Q96GD4); test: Inhibition of Aurora-B/INCENP (unknown origin) using biotinylated STK2 substrate incubated for 30 mins by HTRF assay; type: protein-complex assay
Sequence of Aurora kinase B/Inner centromere protein (Q96GD4 whole entry): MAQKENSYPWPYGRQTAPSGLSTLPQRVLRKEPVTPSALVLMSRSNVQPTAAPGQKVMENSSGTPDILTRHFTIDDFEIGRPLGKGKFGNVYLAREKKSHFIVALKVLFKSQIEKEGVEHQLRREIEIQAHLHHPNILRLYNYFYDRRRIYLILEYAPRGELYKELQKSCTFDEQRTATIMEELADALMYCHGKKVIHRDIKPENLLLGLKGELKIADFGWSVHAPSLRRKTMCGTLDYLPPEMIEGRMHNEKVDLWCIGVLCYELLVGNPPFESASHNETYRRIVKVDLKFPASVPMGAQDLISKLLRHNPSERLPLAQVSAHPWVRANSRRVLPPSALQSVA
Sequence of Aurora kinase B/Inner centromere protein (Q9NQS7 whole entry, further chain): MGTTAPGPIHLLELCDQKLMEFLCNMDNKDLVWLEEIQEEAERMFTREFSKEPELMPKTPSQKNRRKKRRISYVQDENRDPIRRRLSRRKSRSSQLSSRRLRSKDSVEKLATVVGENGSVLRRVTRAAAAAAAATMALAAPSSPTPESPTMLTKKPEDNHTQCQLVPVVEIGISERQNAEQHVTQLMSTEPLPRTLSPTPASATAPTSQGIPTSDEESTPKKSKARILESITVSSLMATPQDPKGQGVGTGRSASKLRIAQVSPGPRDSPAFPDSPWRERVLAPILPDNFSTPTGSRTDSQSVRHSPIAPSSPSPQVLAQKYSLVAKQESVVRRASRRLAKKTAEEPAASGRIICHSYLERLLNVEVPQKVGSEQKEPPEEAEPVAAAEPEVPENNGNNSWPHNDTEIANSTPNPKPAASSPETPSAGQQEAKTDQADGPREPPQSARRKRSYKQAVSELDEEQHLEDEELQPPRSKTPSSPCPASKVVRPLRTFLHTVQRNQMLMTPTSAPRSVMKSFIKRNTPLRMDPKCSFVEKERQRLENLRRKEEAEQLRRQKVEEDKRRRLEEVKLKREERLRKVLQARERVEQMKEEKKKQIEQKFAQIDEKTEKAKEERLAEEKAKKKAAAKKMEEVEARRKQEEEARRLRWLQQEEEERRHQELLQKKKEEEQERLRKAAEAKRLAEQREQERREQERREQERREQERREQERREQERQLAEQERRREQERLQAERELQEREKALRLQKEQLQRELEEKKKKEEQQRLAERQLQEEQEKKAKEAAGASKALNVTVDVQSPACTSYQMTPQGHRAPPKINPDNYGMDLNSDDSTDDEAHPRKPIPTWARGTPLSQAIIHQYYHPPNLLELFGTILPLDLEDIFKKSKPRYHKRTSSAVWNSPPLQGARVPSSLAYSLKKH
In short: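 Biochemical kinase inhibition was read by HTRF with 20 µM ATP. Aurora B was assayed as its complex with the activator INCENP. For Aurora A, IC50 curves were recorded at different TPX2 concentrations.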

Homo sapiens = organism: Homo sapiens; test: Selectivity index, ratio of IC50 for Aurora-B/INCENP (unknown origin) to IC50 for His-tagged human Aurora A kinase ([…] residues) expressed in Escherichia coli BL21 (DE3) Rosetta cells
Aurora kinase B [3] = target: T2, Aurora kinase B (Homo sapiens, UniProt Q96GD4); settings: HeLa Kyoto, 2.5 uM
T2 sequence (Q96GD4 whole entry): as the sequence (Q96GD4 whole entry) above

Aurora kinase B [4] = target: T2, Aurora kinase B; settings: HeLa Kyoto, 2.5 uM; remark: listed apart in the source
Aurora kinase A [5] = target: T1, Aurora kinase A; test: Inhibition of Aurora A kinase autophosphorylation at Thr288 in human HeLa Kyoto cells incubated for 20 hrs; type: cell-based
HeLa Kyoto = test: Increase in mitotic index in human HeLa Kyoto cells incubated for 20 hrs; type: functional, cell-based
In short: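 HeLa Kyoto cells were incubated overnight with compound, and the fraction of mitotic cells was scored. The experiment was repeated twice; mean ± SD.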

SMILES: O=C(O)c1ccc2c(c1)[nH]c(=O)n2-c1nc2ccccc2[nH]1
- IC50 (Aurora kinase A [1]): 3500 nM

SMILES: CNC(=O)c1ccc2c(c1)[nH]c(=O)n2-c1nc2ccccc2[nH]1
- IC50 (Aurora kinase A [1]): > 50000 nM

SMILES: Cc1ccc(/N=C2\S/C(=C\c3ccncc3)C(=O)N2C)cc1C
- IC50 (Aurora kinase A [1]): 2000 nM

SMILES: CCc1ccc(/N=C2\S/C(=C\c3ccncc3)C(=O)N2C)cc1
- IC50 (Aurora kinase A [1]): 390 nM

SMILES: CCc1ccc(/N=C2\S/C(=C\c3ccnc(NC(=O)CC(=O)O)c3)C(=O)N2C)cc1
- IC50 [2]: 2700 nM
- Ratio IC50 (Homo sapiens): 450
- IC50 (Aurora kinase A [1]): 6 nM

SMILES: O=C(O)c1ccc2[nH]c(=O)n(-c3nc4ccccc4[nH]3)c2c1
- IC50 (Aurora kinase A [1]): 3500 nM

SMILES: O=c1[nH]c2ccc(Cl)cc2n1-c1nc2ccccc2[nH]1
- IC50 (Aurora kinase A [1]): 23000 nM

SMILES: O=c1[nH]c2ccccc2n1-c1nc2ccccc2[nH]1
- IC50 (Aurora kinase A [1]): 6500 to 7000 nM

SMILES: CCc1ccc(/N=C2\S/C(=C\c3ccncc3)C(=O)N2CCOC)cc1
- IC50 (Aurora kinase A [1]): 480 nM

SMILES: CCc1ccc(/N=C2\S/C(=C\c3ccnc(Nc4ccc(-c5nnn[nH]5)cc4)c3)C(=O)N2C)cc1
- IC50 [2]: 830 nM
- Ratio IC50 (Homo sapiens): 33
- IC50 (Aurora kinase A [1]): 25 nM

SMILES: CCc1ccc(/N=C2\SC3(CC3c3ccnc(N)c3)C(=O)N2C)cc1 (racemic)
- IC50 (Aurora kinase A [1]): 76000 nM

SMILES: CCc1ccc(/N=C2\S/C(=C\c3ccnc(NC(=O)CCN)c3)C(=O)N2C)cc1
- IC50 [2]: 10000 nM
- Ratio IC50 (Homo sapiens): 53
- IC50 (Aurora kinase A [1]): 190 nM

SMILES: CCc1ccc(/N=C2\S/C(=C\c3ccnc(Nc4ccc(CO)cc4)c3)C(=O)N2C)cc1
- IC50 [2]: 2600 nM
- Ratio IC50 (Homo sapiens): 20
- IC50 (Aurora kinase A [1]): 130 nM

SMILES: CNC(=O)c1ccc2[nH]c(=O)n(-c3nc4ccccc4[nH]3)c2c1
- IC50 (Aurora kinase A [1]): 11000 nM

SMILES: O=c1[nH]c2ccc(O)cc2n1-c1nc2ccccc2[nH]1
- IC50 (Aurora kinase A [1]): 12000 nM

SMILES: CN1C(=O)/C(=C/c2ccncc2)S/C1=N\c1ccccc1
- IC50 (Aurora kinase A [1]): 9000 nM

SMILES: CCc1ccc(/N=C2\S/C(=C\c3ccnc(Nc4ccccn4)c3)C(=O)N2C)cc1
- IC50 (Aurora kinase A [1]): 220 nM

SMILES: O=c1[nH]c2c(O)cccc2n1-c1nc2ccccc2[nH]1
- IC50 (Aurora kinase A [1]): 21000 nM

SMILES: CC(C)c1ccc(/N=C2\S/C(=C\c3ccncc3)C(=O)N2C)cc1
- IC50 (Aurora kinase A [1]): 780 nM

SMILES: O=c1[nH]c2ccccc2n1-c1nc2cc(C(F)(F)F)ccc2[nH]1
- IC50 (Aurora kinase A [1]): > 70000 nM

SMILES: CCc1ccc(/N=C2/NC(=O)/C(=C/c3ccncc3)S2)cc1
- IC50 (Aurora kinase A [1]): 430 nM

SMILES: CCc1ccc(/N=C2\SC(Cc3ccnc(N)c3)C(=O)N2C)cc1 (racemic)
- IC50 (Aurora kinase A [1]): 1290 nM

SMILES: CN1C(=O)/C(=C/c2ccncc2)S/C1=N\c1ccc(Br)cc1
- IC50 (Aurora kinase A [1]): 300 nM

SMILES: CCc1ccc(/N=C2\S/C(=C\c3ccnc(NC(=O)CCC(=O)O)c3)C(=O)N2C)cc1
- IC50 [2]: 1700 nM
- Ratio IC50 (Homo sapiens): 415
- IC50 (Aurora kinase A [1]): 4 nM

SMILES: O=c1[nH]c2ccccc2n1-c1nc2cc(Br)ccc2[nH]1
- IC50 (Aurora kinase A [1]): 9000 nM

SMILES: CCc1ccc(/N=C2\S/C(=C\c3ccncc3)C(=O)N2CC2CCCCC2)cc1
- IC50 (Aurora kinase A [1]): > 200000 nM

SMILES: CCc1ccccc1/N=C1\S/C(=C\c2ccncc2)C(=O)N1C
- IC50 (Aurora kinase A [1]): 52000 nM

SMILES: Cc1ccc2[nH]c(-n3c(=O)[nH]c4ccccc43)nc2c1
- IC50 (Aurora kinase A [1]): 7800 nM

SMILES: O=c1[nH]c2cccc(O)c2n1-c1nc2ccccc2[nH]1
- IC50 (Aurora kinase A [1]): 15000 nM

SMILES: CCCc1ccc(/N=C2\S/C(=C\c3ccncc3)C(=O)N2C)cc1
- IC50 (Aurora kinase A [1]): 1900 nM

SMILES: CCCCc1ccc(/N=C2\S/C(=C\c3ccncc3)C(=O)N2C)cc1
- IC50 (Aurora kinase A [1]): 3300 nM

SMILES: CCc1cccc(/N=C2\S/C(=C\c3ccncc3)C(=O)N2C)c1
- IC50 (Aurora kinase A [1]): 4900 nM

SMILES: CN1C(=O)/C(=C/c2ccncc2)S/C1=N\c1ccc(C(F)(F)F)cc1
- IC50 (Aurora kinase A [1]): 370 nM

SMILES: O=c1[nH]c2cc(Cl)ccc2n1-c1nc2ccccc2[nH]1
- IC50 (Aurora kinase A [1]): > 200000 nM

SMILES: COc1cc2c(Nc3ccc(NC(=O)c4ccccc4)cc3)ncnc2cc1OCCCN1CCOCC1
- inhibition (Aurora kinase B [3]): Active
- inhibition (Aurora kinase B [4]): Active

SMILES: CCc1ccc(/N=C2\SC(Cc3ccnc(Nc4ccc(C(=O)O)cn4)c3)C(=O)N2C)cc1 (racemic)
- IC50 (Aurora kinase A [5]): 24 nM
- IC50 (Aurora kinase A [1]): 24 nM

SMILES: CCc1ccc(/N=C2\S/C(=C\c3ccnc(N)c3)C(=O)N2C)cc1
- IC50 [2]: 23000 nM
- Ratio IC50 (Homo sapiens): 121
- IC50 (Aurora kinase A [1]): 190 nM

SMILES: CCc1ccc(/N=C2\S/C(=C\c3ccnc(NC(=O)CCCC(=O)O)c3)C(=O)N2C)cc1
- IC50 [2]: 1400 nM
- Ratio IC50 (Homo sapiens): 230
- IC50 (Aurora kinase A [1]): 6.2 nM

SMILES: COc1cc(Nc2ncc3c(n2)-c2ccc(Cl)cc2C(c2c(F)cccc2OC)=NC3)ccc1C(=O)O
- Activity (HeLa Kyoto): Dose-dependent effect

SMILES: CCc1ccc(/N=C2/SC3(CC3c3ccnc(N)c3)C(=O)N2C)cc1 (racemic)
- IC50 (Aurora kinase A [1]): > 200000 nM

SMILES: CN1C(=O)/C(=C/c2ccncc2)S/C1=N\c1ccc(C(C)(C)C)cc1
- IC50 (Aurora kinase A [1]): 1600 nM

SMILES: CCc1ccc(/N=C2\S/C(=C\c3ccnc(Nc4ccccc4)c3)C(=O)N2C)cc1
- IC50 (Aurora kinase A [1]): 600 nM

SMILES: CCc1ccc(/N=C2\S/C(=C\c3ccncc3)C(=O)N2CC)cc1
- IC50 (Aurora kinase A [1]): 380 nM

SMILES: CCc1ccc(/N=C2\S/C(=C\c3ccnc(Nc4ccc(C(=O)O)cc4)c3)C(=O)N2C)cc1
- IC50 [2]: 1540 nM
- Ratio IC50 (Homo sapiens): 250
- IC50 (Aurora kinase A [1]): 6.2 nM

SMILES: Cc1cccc2[nH]c(-n3c(=O)[nH]c4ccccc43)nc12
- IC50 (Aurora kinase A [1]): 14000 nM
